Compound activity deposited in PubChem BioAssay by The Scripps Research Institute Molecular Screening Center.
TDP2 inh – human TDP2 enzyme inhibitors, primary screen, biochemical, epi absorbance, recombinant enzyme; Tyrosyl-DNA phosphodiesterase 2 (Homo sapiens), O95551; T5PNP hydrolysis, p-nitrophenol absorbance 415 nm; inhibition, % at 12.8 µM; 0.34% of 370,000 active; AID 720702, 2013;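 active = inhibition above the mean of all tested compounds plus 3 SD, set per campaign, cut at about 25% in these data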;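 note: 0% = DMSO with enzyme and 100% = buffer with substrate but no TDP2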
Target sequence (O95551 whole entry, looked up): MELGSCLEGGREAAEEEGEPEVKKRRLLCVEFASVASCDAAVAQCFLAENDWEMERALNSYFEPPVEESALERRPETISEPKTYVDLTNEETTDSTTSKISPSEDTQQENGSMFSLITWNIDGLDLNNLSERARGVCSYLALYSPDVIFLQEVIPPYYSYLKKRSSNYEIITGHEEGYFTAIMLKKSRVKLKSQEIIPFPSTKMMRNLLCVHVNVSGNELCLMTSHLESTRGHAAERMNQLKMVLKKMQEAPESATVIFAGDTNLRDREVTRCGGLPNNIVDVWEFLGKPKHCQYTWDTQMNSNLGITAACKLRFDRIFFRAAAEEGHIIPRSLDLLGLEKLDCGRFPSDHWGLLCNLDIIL
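test system = human TDP2 enzyme | input = TDP2 enzyme at 120 nM final | medium = 50 mM Tris-HCl pH 7.5 with Mg2+, KCl, DTT, BSA | also added = T5PNP substrate, 5 mM | times = 2 h at 37 °C | technique = epi absorbance | benchmarks = high control without enzyme, low control DMSO plus TDP2 | replication = each compound tested once, singlicate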
MBD2 inh – inhibitors of MBD2 binding to methylated DNA, primary screen, biochemical, TR-FRET, DNA-binding domain, human | AID 686964, 2013 | MBD2 binding to methylated oligonucleotide | inhibition, % at 4.4 µM | 0.31% of 370,000 active | Methyl-CpG-binding domain protein 2 (Homo sapiens), Q9UBB5; in the data active = inhibition above about 13%
LEDGF integ inh – blockers of LEDGF/p75-dependent integrase strand transfer – biochemical, TR-FRET, high throughput, primary screen; TR-FRET IN-LEDGF/p75 DNA integration, Eu/Cy5; inhibition, % at 3.7 µM; HIV-1 integrase (with human LEDGF/p75); 0.64% of 370,000 active; AID 743269, 2014;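 active = inhibition above the screen-wide mean plus 3 SD, cut at about 13% in these data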;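 note: signal is the Cy5 over europium emission ratio at 671 and 618 nm; 0% = plate median of compound wells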
UHRF1 MBD2 ctr – UHRF1 methylated DNA binding inhibitors, primary screen, counter-screen for MBD2 inhibitor project, biochemical, TR-FRET, human UHRF1, single concentration; UHRF1 binding to methylated oligo; inhibition, % at 4.4 µM; 0.75% of 370,000 active; AID 687016, 2013; in the data active = inhibition above about 21%;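 note: UHRF1 SRA domain binding a hemimethylated CpG hairpin DNA probe; 0% = median of test compound wells and 100% = reference inhibitor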
PRMT1 FP inh – PRMT1 methyltransferase inhibitors, primary screen, biochemical, fluorescence polarization | Protein arginine N-methyltransferase 1 (Homo sapiens), Q99873 | recombinant PRMT1, activity-based probe fluorescence polarization | 1.3% of 370,000 active | inhibition, % at 2.79 µM;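 active = inhibition above about 21% made by adding two undisclosed values, limit read from the data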
SIAE inh – human SIAE inhibitors, primary screen, biochemical, fluorescence polarization, FP-Rh probe, 1536-well HTS; Sialate O-acetylesterase (Homo sapiens), Q9HAT2; SIAE FP-Rh probe binding; inhibition, % at 9.66 µM; 0.69% of 370,000 active;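 active = inhibition above a cutoff: mean of compounds within the control limits plus 3 SD of those, cut at about 17% in these data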;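 note: 0% = plate median of compound wells and 100% = probe without SIAE protein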
PRMT1 confirm – PRMT1 methyltransferase inhibitors, confirmation, biochemical, fluorescence polarization, triplicate. inhibition, % at 2.79 µM. 42% of 3,300 active. recombinant His-PRMT1, activity-based probe fluorescence polarization. AID 687036, 2013. shares compounds with PRMT1 FP inh;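 active = mean inhibition across replicates above the hit cutoff derived for the earlier primary screen, cut at about 22% in these data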
Starred values were filed as active, the others as inactive; . = no result given. Shown are actives, neighbours in structure and some others; about 3.3% of the full set was active somewhere.

SMILES	TDP2 inh	MBD2 inh	LEDGF integ inh	UHRF1 MBD2 ctr	PRMT1 FP inh	SIAE inh	PRMT1 confirm
COc1ccc(CCNC(=O)c2ccc(NC(=O)CC3SC(N4CCCC4)=NC3=O)cc2)cc1 (stereo not given)	3.9	-2.6	1.2	4.7	-2.6	-4.3	.
COc1ccc(CCN2C(=O)C=CC2=O)cc1OC	1.4	-5.4	-2.9	-0.9	88.6*	5.4	84.5*
Cc1ccc(S(=O)(=O)NCC(=O)N2CCN(c3ccccn3)CC2)cc1C	2.6	-0.9	-2.0	2.9	-1.1	-0.1	.
COc1ccc(NC(=O)CSc2nnc(-c3cccnc3)o2)c(OC)c1	-0.1	2.3	-5.1	3.6	27.6*	-2.8	36.2*
O=S(=O)(c1cccs1)N1CCC(c2cn3ccccc3n2)CC1	2.6	3.2	-1.6	-0.6	6.2	3.1	.
Cc1ccc(/C=C/C(=O)NCc2cccs2)o1	2.2	-2.7	-2.0	1.3	31.6*	1.0	19.3
O=C(CC(SCCO)c1ccc2c(c1)OCO2)c1ccco1 (stereo not given)	1.3	-5.3	-0.2	-2.3	39.2*	-2.9	44.3*
COc1ccc(S[C@]2(C(=O)N3CCN(c4ncccn4)CC3)CC(=O)N(c3ccc(OC)cc3)[C@@H]2c2ccc(OC)cc2)cc1	-1.3	-0.8	-0.6	0.3	2.6	9.8	.
Cc1cc(/C=C(\C#N)c2nc3ccccc3[nH]2)c(C)n1C	-5.4	-2.6	2.1	-4.2	28.1*	4.1	19.4
CC1(C(=O)CSc2nc3ccccc3[nH]2)CCC(=O)O1 (stereo not given)	-3.5	-6.5	-0.3	-9.0	60.3*	4.0	40.6*
S=C(c1ccc(Br)cc1)N1CCN(Cc2ccccc2)CC1	-3.0	5.6	-2.6	2.7	63.7*	-2.2	76.5*
CCn1c(=O)c(C(=O)CN2CCN(Cc3ccc4c(c3)OCO4)CC2)c(N)n(Cc2ccccc2)c1=O	10.3	1.9	-1.6	-0.8	-3.8	-2.3	.
CC(=O)N(c1ccc2oc(=O)sc2c1)S(=O)(=O)c1ccc(C(=O)O)cc1	4.1	-2.3	-2.9	-1.0	91.4*	-13.3	79.6*
O=C1CC(N2CCC(Cc3ccccc3)CC2)C(=O)N1CCc1ccccc1 (stereo not given)	-3.4	0.8	3.9	0.5	47.4*	2.0	5.5
O=C(NC1CCCCN(Cc2ccc(Cl)cc2)C1=O)c1ccc(COc2ccccc2)cc1 (stereo not given)	-1.0	-2.5	-1.6	3.1	-0.7	3.4	.
CC(CC(=O)O)CC(=O)Nc1cc(C(F)(F)F)cc(C(F)(F)F)c1 (stereo not given)	-1.9	-4.6	0.0	0.7	-5.3	.	.
O=C(CSc1nnc(-c2ccccn2)n1-c1ccccc1)c1ccc(Cl)c(Cl)c1	-1.4	-3.3	-0.2	0.6	-4.6	1.0	.
CCC1(C)Cc2c(C#N)c(N)sc(=S)c2CO1 (stereo not given)	-4.0	-3.7	-0.9	-0.9	27.5*	-1.3	27.3*
COC(=O)[C@]1(CNC(=O)C(F)(F)F)CC(=O)N(C)[C@@H]1c1ccccc1	-10.0	4.6	6.0	9.7	2.5	4.8	.
Cc1ccc2c(CC(=O)N(C)c3c(N)n(Cc4ccccc4)c(=O)[nH]c3=O)coc2c1	10.2	-3.4	-0.4	-3.9	94.1*	0.2	-2.0
CCCC1CCC2(CCCN2CCOC(=S)Nc2ccccc2OC)CC1 (stereo not given)	-10.1	2.3	2.8	6.3	19.3	2.1	.
N#Cc1c(SCC(=O)Nc2ccc(Cl)cc2Cl)sc2c(O)cc(=O)[nH]c12	-4.0	3.2	7.0	3.5	30.0*	-12.4	4.1
COc1ccc(OC)c(-c2c3c([nH]c(=S)c2C#N)CCCC3)c1	6.0	0.2	0.8	0.4	9.4	0.6	.
CCc1ccc(NC(=S)Nc2cc(OC)c(NC(=O)C(C)C)cc2OC)cc1	14.9	-8.9	8.4	-5.2	8.6	8.5	.
CC1CCN(C2=NC(=O)N(c3ccc(Br)cc3)C(=O)C2)CC1	1.2	1.1	-0.2	-0.5	-1.6	-1.4	.
SMILES	TDP2 inh	MBD2 inh	LEDGF integ inh	UHRF1 MBD2 ctr	PRMT1 FP inh	SIAE inh	PRMT1 confirm
O=C(OCc1cn(Cc2cccc(F)c2F)nn1)N1CCOCC1	-8.7	1.4	-1.3	3.8	4.0	1.9	.
Oc1ccc2ccccc2c1CNc1ccccc1	-6.6	2.3	0.1	-2.4	6.6	5.1	.
COc1ccc(OC)c(NC(=O)CSc2nncc3ccc(OC)c(OC)c23)c1	-15.8	2.0	-0.2	3.4	55.5*	11.4	3.7
CCOC(=O)C1(Cc2ccccc2)CCN(Cc2ccccc2[N+](=O)[O-])CC1	3.2	-2.0	-1.5	0.6	-2.5	-0.9	.
COC(=O)[C@]12C[C@H](CC(=O)NCc3cccs3)C(=O)N(CCC3=CCCCC3)C1=C[C@H](C(C)(C)C)O[C@@H]2C	6.4	0.5	-3.4	1.8	2.6	-2.2	.
O=C(O)/C(=C\c1ccc(-c2ccc(F)cc2)o1)c1ccccc1	4.4	3.1	-1.9	2.2	28.0*	2.8	16.2
CCOc1ccccc1C(=O)N1CCC(Oc2cccnc2)CC1	2.6	0.0	-0.6	3.0	1.7	2.9	.
N#Cc1c(C(F)(F)F)cc(-c2ccco2)nc1SCc1ccccn1	-4.4	4.1	10.3	3.1	34.7*	-3.9	-6.7
O=C(NN1C(=O)/C(=C/c2ccc(O)c([N+](=O)[O-])c2)SC1=S)c1ccccc1Cl	8.6	-9.3	5.5	-1.3	27.8*	-8.3	14.5
N#CC1=C(N)C(C#N)(C#N)[C@H](c2c(F)cccc2F)[C@H]2CC3(CC=C12)OCCO3	1.6	-0.5	-2.6	-4.1	25.6*	0.0	14.1
COc1cc2ccccc2cc1C(=O)N1CCCCC1	0.0	0.6	3.0	-0.3	-0.8	-6.2	.
COc1ccc(N(C(=O)Cn2nnc(-c3ccc(Cl)cc3)n2)C(C(=O)NCC2CCCO2)c2ccc(C)cc2)cc1 (stereo not given)	0.0	-4.6	0.7	-2.1	0.2	3.6	.
Cc1nn(-c2ccccc2)c(C)c1/C=N\NC(=O)CSc1nc2ccccc2n1Cc1ccc(Cl)cc1	-3.3	3.8	-1.5	-1.2	-3.1	-19.1	.
O=[N+]([O-])c1ccc2nc(NCCCO)nc(-c3ccccc3)c2c1	-8.8	-5.5	1.0	1.0	17.5	2.7	.
